rRNA inh HTS: selective bacterial rRNA inhibition in E. coli. E. coli WT GFP vs humanized-ribosome RFP mutants, fluorescence, 24 h; stronger effect = lower value; DMSO median 0, no signal -100. GFP signal change (wild-type ribosome), % (no concentration beside the values). 350,000 tested, 1.6% active. AID 720706;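 active = significant combined selectivity score with lowered wild-type GFP, culture density cut under 30%, mutant RFP and density less affected; inactive = any of these conditions unmet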
F508del corr: CFTR F508del correction in bronchial cells; 350,000 tested, 0.36% active; AID 720511; CFBE cells, YFP halide quenching; stimulated with forskolin plus potentiator P3; % fluorescence drop versus neutral controls; activity (quench increase), % at 7.58 µM;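 active = mean added fluorescence quench of at least 8% versus neutral control, with both replicates also reaching 8%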;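 note: cells transiently co-express mutant CFTR-F508del with the halide-sensitive YFP; corrector assay measuring rescue of mutant channel to the surface after 24 h compound exposure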
CaV13 FRET inh: Disruptors of the CACNA1D IQ motif to Ca2+-dependent inactivation inhibitor domain association, primary screening, Förster resonance energy transfer in intact living …; HEK cells, CFP/YFP FRET ICDI-IQ, plate reader, 10 min; percent FRET-ratio fall versus neutral wells; inhibition, % at 12.3 µM; 340,000 tested, 0.098% active; AID 743397;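 active = mean replicate inhibition of at least 30% and at least 1% of replicates passing that level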;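 note: 0% = median of the neutral control wells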
Cneo AK release: causes C. neoformans cell lysis; 360,000 tested, 0.2% active; adenylate kinase release luminescence, 4 h; normalised: neutral wells 0, clomiphene wells 100; lysis activity, % at 15 µM;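 active = mean lysis activity across replicates of at least 80%, whatever share of replicates individually reach that level; inactive = mean lysis activity below 80%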
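Signal: Adenylate kinase release luminescence | Assay system: Log-phase Cryptococcus neoformans yeast cells | Input: Cells at 5 × 10^6 per mL | Buffer or medium: Fresh YPD growth medium | Compound: Single dose | Schedule: Static 4 h at 37 °C with compound, 1 h detection | Controls: Clomiphene | Read-out: Luminescence rise reflecting yeast cell lysis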
* = called active by the depositor; . = not tested or not shown; ! = a repeat was not active. The list is not random: actives were taken first. Their share in the collection is about 1.7%.

SMILES	rRNA inh HTS	F508del corr	CaV13 FRET inh	Cneo AK release
COc1ccc(C(CC(=O)c2ccc3c(c2)OCO3)c2c(O)c3ccccc3oc2=O)cc1OC (centres undefined)	-29.8*	-3.6	-5.8	-0.7
C[C@@H]1CN([C@@H](C)CO)C(=O)CCCn2nncc2CO[C@H]1CN(C)C(=O)Oc1cccc2ccccc12	15.3	-0.2	-4.1	87.9*!
COC(=O)[C@H]1[C@H](CO)[C@H]2Cn3c(ccc(C4=CCCC4)c3=O)[C@@H]1N2C(=O)C1CCCCC1	0.2	.	.	.
CN1C2CN(CC(F)(F)F)CC1C2c1ccc(Br)cc1 (centres undefined)	2.4	.	.	.
Cc1c(N=Nc2c(O)[nH]c(=O)[nH]c2=O)c(=O)n(-c2ccccc2)n1C	23.9	0.8	3.0	.
COC1CC2C=C(C)C=CC=CC(=O)NC(c3ccccc3)CC=CCCC(O)CC(=O)C2=C1O (centres undefined)	6.7	12.3*	-6.7	.
O=P(Nc1cccnc1)(Oc1ccccc1Cl)Oc1ccccc1Cl	-33.1*	.	-2.9	.
CC1CC(C)(O)CC(C(O)CC2CC(=O)NC(=O)C2)C1=O (centres undefined)	18.6	-10.8	-6.8	.
O=P(Oc1ccc(-c2ccccc2)cc1)(N1CC1)N1CC1	.	9.9*	-9.2	0.2
COC(=O)[C@H]1[C@H](CO)[C@H]2Cn3c(ccc(C4=CCCCC4)c3=O)[C@@H]1N2CC1CCCCC1	-26.0	-0.3	.	.
O=c1c2ccccc2nc(/C=C/c2ccccc2F)n1-c1ccccc1O	-23.9*	3.8	-2.3	-3.1
CC(=O)N1C2CN(C)CC1C2c1ccc(Br)cc1 (centres undefined)	-3.3	.	.	.
Cc1cccc(OP(=O)(Nc2cccnc2)Oc2cccc(C)c2)c1	.	.	-2.8	.
O=c1c2ccccc2nc(/C=C/c2ccccc2O)n1-c1ccccc1O	-15.8	-2.7	-2.9	.
c1cncc(-c2ccc(C3[C@H]4CNC[C@@H]3N4CC3CC3)cc2)c1 (some centres undefined)	2.9	3.9	.	.
O=C(COC(=O)c1cccc(O)c1)Nc1ccc(Cl)cc1C(=O)c1ccccc1	-23.4*	-2.3	8.8	.
C/C(=N\NC(=O)c1ccccc1Cl)c1c(O)n(C2CCCCC2)c(=O)[nH]c1=O	-32.5*	0.8	-2.7	4.8
COc1ccc(C(CC(C)=O)c2c(O)c3ccccc3oc2=O)cc1OC (centres undefined)	-3.1	-0.6	-5.4	.
O=c1c2ccccc2nc(/C=C\c2ccccc2[N+](=O)[O-])n1-c1ccccc1O	-28.8*	-2.3	-1.6	-5.2
COc1ccc(NP(=O)(Oc2cccc(C)c2)Oc2cccc(C)c2)cc1OC	-18.5*	-0.8	-0.2	.
C/C(=N\NC(=O)c1ccccc1O)c1c(O)n(C2CCCCC2)c(=O)[nH]c1=O	-18.4*	1.9	-6.8	-0.9
CC(C)C(=O)NC(Oc1ccccc1Cl)C(Cl)(Cl)Cl (centres undefined)	-13.9*	-2.3	-4.7	-0.3
C[C@]12C=CC(=O)C=C1CC[C@@H]1[C@@H]2CC[C@]2(C)C(=O)CC[C@@H]12	-22.9*	-5.5	.	-7.4
CSCCC(NC(=O)CCC(=O)OC1CC[C@H]2[C@@H]3CC[C@H]4CC(=O)CC[C@]4(C)[C@H]3CC[C@]12C)C(=O)O (some centres undefined)	-24.4*	-3.1	-19.0	-2.4
COc1cccc(-c2sc3ccccc3c2-c2ccc(OCCN3CCOCC3)cc2)c1	10.5	4.9	-9.7	1.3
SMILES	rRNA inh HTS	F508del corr	CaV13 FRET inh	Cneo AK release
O=C(Cc1ccccn1)N1CC2(C1)[C@H](c1ccccc1)[C@@H](CO)N2Cc1ccccn1	2.2	1.6	.	.
COc1cc2c(cc1OC)CN(c1ccc([N+](=O)[O-])c(C(F)(F)F)c1)CC2	-18.8*	.	-2.6	.
CCOc1ccc(-c2cc(C)[n+](CCN3CCOCC3)c(-c3ccc(OCC)cc3)c2)cc1	-53.4*	0.3	-14.9	.
CN(C)c1ccc(/C=C/[N+](=O)[O-])cc1	-17.6*	.	-27.5	.
COC(=O)[C@H]1[C@H](CO)[C@H]2Cn3c(ccc(-c4ccccc4F)c3=O)[C@@H]1N2Cc1ccncc1	-2.3	-1.7	.	1.2
Cc1cccc(OP(=O)(Nc2ccc(F)cc2)Oc2cccc(C)c2)c1	-33.2	1.5	3.3	.
C/C(=N\NC(=O)c1ccccc1)c1c(O)n(C2CCCCC2)c(=O)[nH]c1=O	2.8	-0.2	-3.1	-1.4
O=C(Cc1cccnc1)N1CCCCN2[C@H](C1)[C@@H](c1ccc(C#CC3(O)CCCC3)cc1)[C@@H]2CO	3.1	-0.2	.	50.2
Cc1c(N=Nc2c(O)n(-c3ccc(Br)cc3)c(=O)[nH]c2=O)c(=O)n(-c2ccccc2)n1C	-35.5*	-1.2	-4.5	1.1
CC(C)(O)C(=O)Nc1ccc([N+](=O)[O-])c(C(F)(F)F)c1	3.4	0.2	.	-0.3
C[C@H]1CN([C@@H](C)CO)C(=O)CCCn2nncc2CO[C@@H]1CN(C)C(=O)Oc1cccc2ccccc12	-2.0	3.9	.	-6.2
CS(=O)(=O)N1C[C@@H]2C(c3ccc(Br)cc3)[C@H](C1)N2CC1CC1 (some centres undefined)	-4.1	.	.	.
CC=CC(C)=CC(C)C(=O)CC(O)CC1CC(=O)NC(=O)C1 (centres undefined)	3.8	10.4*	-5.3	.
C=CCN1[C@@H]2CN(C(C)=O)C[C@H]1C2c1ccccc1 (some centres undefined)	-0.1	.	.	.
O=P(Oc1ccc(Cl)cc1)(N1CC1)N1CC1	13.4	-3.3	-5.0	3.8
COc1cc(/C=C2\C[C@H]3[C@@H]4CC=C5C[C@@H](N6CCCC6)CC[C@]5(C)[C@H]4CC[C@]3(C)[C@H]2O)cc(OC)c1OC	-21.4*	-1.4	-5.5	.
O=C(Cc1ccccc1)N1CC2(C1)[C@@H](c1ccccc1)[C@H](CO)N2Cc1cccc(F)c1	-5.2	.	.	.
CCOC(=O)c1c(C)n(CC(O)CN2CCOCC2)c2cc(Br)c(OC)cc12 (centres undefined)	-42.5*	2.5	-4.9	.
COC(=O)[C@@H]1[C@@H](CO)[C@@H]2Cn3c(cccc3=O)[C@H]1N2C(=O)C1CCCC1	-0.2	1.6	.	-1.1
CC[C@H](C)[C@@H]1NC(=O)CNC(=O)c2csc(n2)[C@H](C(C)(C)O)OC(=O)C(C)(C)[C@H](CCCC(C)(Cl)Cl)OC(=O)c2csc1n2	-1.7	-11.7	-3.1	278.8*
COC(=O)C1=C(C(=O)OC)SC2(S1)C(C(=O)OC)=C(C(=O)OC)Sc1c2ssc1=O	-23.2*	-1.9	-6.3	.
CC(C)OP(=O)(OC(C)C)C(NCc1ccccc1)c1ccccc1 (centres undefined)	-20.4*	-1.3	6.4	-1.2
COCCO[C@H]1CC[C@@]2(C)C(=CCC3C2CC[C@@]2(C)C3CC[C@]2(C)O)C1 (some centres undefined)	-13.0	8.7*	-10.3	-1.8
O=C(O)[C@H]1[C@H](CO)[C@H]2Cn3c(ccc(-c4ccccc4)c3=O)[C@@H]1N2C(=O)C1CCCCC1	1.8	-1.5	.	-1.0

High-throughput results (PubChem BioAssay)
